SENP8 block-1: inhibitors of human SENP8 protease. inhibition, % at 10 µM. purified SENP8, Z-RLRGG-aminoluciferin cleavage, luminescence. 330,000 tested, 1.2% active; in the data active = inhibition above about 50%
Target sequence (Q96LD8 whole entry, looked up): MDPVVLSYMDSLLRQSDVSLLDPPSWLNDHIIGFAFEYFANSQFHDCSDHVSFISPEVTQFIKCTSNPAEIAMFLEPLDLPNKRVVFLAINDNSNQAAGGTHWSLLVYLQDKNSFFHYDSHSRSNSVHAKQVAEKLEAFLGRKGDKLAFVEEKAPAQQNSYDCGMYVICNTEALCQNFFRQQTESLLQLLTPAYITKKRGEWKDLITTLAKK
SENP6 inh: inhibitors of human SENP6 protease | Q9GZR1 | Recombinant SENP6 catalytic domain, aminoluciferin luminescence | inhibition, % at 10 µM | 330,000 tested, 1.8% active;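 active = inhibition above about 50% at the single tested dose, limit read from the data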;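 also: plate controls were DMSO wells with enzyme for no effect and DMSO wells lacking enzyme for full effect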
SENP1 inh: SENP1 (human) catalytic domain inhibition. Q9P0U3. recombinant SENP1 catalytic domain, CyPet-SUMO1-YPet FRET cleavage. inhibition, % at 10 µM. 360,000 tested, 0.21% active. AID 624204;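 active = inhibition at least 30% at 10 µM, raw YFP signal under a set limit, fluorescence ratio 0.5 to 1.5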;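 also: 0% = enzyme with DMSO and 100% = no enzyme wells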
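Assay system: hSENP1 catalytic domain, recombinant. Amount: SENP1 enzyme, 20 pM final. Schedule: 50 min reaction, RT, dark. Technique: FRET, CFP and YFP emission. Control set: no-enzyme wells low, DMSO-plus-enzyme wells high control.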
SENP8 block-2: SENP8 (human) protease inhibition; Q96LD8; recombinant SENP8, Nedd8 substrate fluorescence; inhibition, % at 20 µM; 360,000 tested, 0.64% active; AID 602440; in the data active = inhibition mostly above about 40%, no sharp cut-off; inactive = mostly below about 27%
SENP7 block: SENP7 protease inhibition; recombinant SENP7, Z-RLRGG-aminoluciferin luminescence, 40 min; inhibition, % at 5 µM; 330,000 tested, 1.5% active; AID 434973;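 active = inhibition above about 50% at the single test dose, limit read from the data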;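 also: plate controls were DMSO with enzyme for no effect and no enzyme buffer wells for full effect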
SENP8 conf: confirmation of human SENP8 protease inhibitors; shares compounds with SENP7 block; inhibition, % at 12.5 µM; AID 488912; Recombinant SENP8, Z-RLRGG-aminoluciferin luminescence, 60 min; 6,200 tested, 40% active;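 active = mean inhibition across replicates above about 50%, limit read from the data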
SENP6 confirm: human SENP6 inhibition, confirmed; shares compounds with SENP7 block; recombinant SENP6, Z-RLRGG-aminoluciferin luminescence; inhibition, % at 12.5 µM; 6,200 tested, 58% active
SENP7 confirm: human SENP7 inhibition, confirmed; shares compounds with SENP7 block; AID 488917; inhibition, % at 12.5 µM; recombinant SENP7, Z-RLRGG-aminoluciferin luminescence, 40 min; 6,200 tested, 69% active
Casp3 SENP sel: selectivity test for SENP inhibitors: human caspase-3 inhibition | shares compounds with SENP7 block | purified caspase-3, Z-DEVD-aminoluciferin luminescence, 60 min | inhibition, % at 12.5 µM | 6,200 tested, 60% active | AID 488918;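 active = mean inhibition above about 50%, limit read from the data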;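 also: plate controls were enzyme with DMSO for no effect and wells without caspase-3 for full effect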
Target sequence (P42574 28-227 limits assumed): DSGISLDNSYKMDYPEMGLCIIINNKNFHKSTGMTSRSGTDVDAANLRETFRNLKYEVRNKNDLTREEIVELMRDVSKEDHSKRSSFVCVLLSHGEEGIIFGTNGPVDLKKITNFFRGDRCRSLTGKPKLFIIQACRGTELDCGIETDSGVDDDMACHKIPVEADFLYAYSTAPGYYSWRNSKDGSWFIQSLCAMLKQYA
SENP luc ctr: interferes with luciferase luminescence in SENP counter-screen | shares compounds with SENP7 block | Pre-incubated SENP8/Z-RLRGG-aminoluciferin, luciferase luminescence interference | inhibition, % at 12.5 µM | 6,200 tested, 39% active | AID 488919;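 active = mean inhibition above about 50% when retested at one dose, limit read from the data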;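 also: plate controls were DMSO wells with completed reaction for no effect and substrate without enzyme for full effect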
Starred values were filed as active, the others as inactive; i = inactive; / = no result given. Only some compounds are listed: those with a hit (about 2.5% of all), similar ones and a draw of the others.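 The calls were made as follows, unless noted: active = mean inhibition above about 50% in the one-dose retest (limit read from the data); inactive = the rest.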

SMILES	SENP8 block-1	SENP6 inh	SENP1 inh	SENP8 block-2	SENP7 block	SENP8 conf	SENP6 confirm	SENP7 confirm	Casp3 SENP sel	SENP luc ctr
Cc1nc2ccc(NC(=O)c3cc(Cl)ccn3)cc2s1	60*	74*	-31	2	68*	11	30	59*	37	8
Cc1cccc(C(=O)Nc2ccc(O)cc2C(=O)O)c1	88*	93*	4	13	77*	88*	90*	100*	95*	91*
COc1ccc(-n2nnnc2-c2ccc(S(C)(=O)=O)cc2Cl)cc1	-2	7	-1	8	-3	/	/	/	/	/
Cc1ccc(CC(=O)Nc2ccc(C(=O)N3CCOCC3)cc2)cc1	-1	-5	0	-3	-1	/	/	/	/	/
O=C(Nc1ccc(F)c([N+](=O)[O-])c1)c1ccc2c(c1)OCCO2	29	57*	1	9	69*	31	41	87*	61*	40
CCc1cc(C(=O)NCC(c2ccco2)N2CCCCC2)sc1C (stereo not given)	-9	-3	-2	10	-7	/	/	/	/	/
O=C(Cn1nc(C(=O)O)c2ccccc2c1=O)Nc1ccc(Cl)c(S(=O)(=O)N2CCOCC2)c1	-1	5	2	-1	-4	/	/	/	/	/
O=C(Nc1cccnc1)c1ccc(Cl)c(S(=O)(=O)N2CCCCC2)c1	-4	-2	-1	7	-11	/	/	/	/	/
Cc1cccc(NC(=O)Nc2ccc(S(=O)(=O)Nc3onc(C)c3C)cc2)c1	83*	77*	1	17	49	88*	85*	94*	87*	52*
CCOc1nc2cnccc2n(CC(=O)Nc2ccc(C)c(C)c2)c1=O	10	4	-2	11	1	/	/	/	/	/
O=C(c1cc(-c2ccc(Cl)cc2Cl)on1)N1CCN(C(=O)c2ccco2)CC1	-4	-15	2	36	0	/	/	/	/	/
CC(=O)c1ccccc1NC(=O)c1cc(S(=O)(=O)N2CCOCC2)ccc1N1CCCC1	-6	-15	2	6	6	/	/	/	/	/
Cc1cc(C)cc(-c2nnc(SCC(=O)NCC3CCCO3)o2)c1 (stereo not given)	/	/	0	0	/	/	/	/	/	/
N/C(=N\OC(=O)c1ccc(Cl)cc1Cl)c1ccncc1	59*	77*	-2	15	62*	62*	64*	84*	73*	64*
O=C(O)c1cccc(-c2nc3ccccc3[nH]2)c1	94*	94*	1	-51	99*	96*	97*	100*	89*	96*
Cc1c(N=Cc2nc3ccccc3n2C)c(=O)n(-c2ccccc2)n1C	51*	46	1	26	83*	58*	80*	99*	97*	12
Cc1[nH]n(-c2ccccc2)c(=O)c1N=Nc1ccc(C(=O)O)cc1	2	-11	4	28	8	/	/	/	/	/
Cc1ccc(C2=C(O)c3ccccc3C(=O)C2=O)cc1	-7	11	-3	10	-2	/	/	/	/	/
COc1ccc(-n2c(N)c(C(=O)NCc3ccco3)c3nc4ccccc4nc32)cc1	7	4	-19	-279	4	/	/	/	/	/
Cc1cccnc1Nc1nc(-c2ccc(O)c(O)c2)cs1	92*	92*	3	11	66*	89*	89*	96*	45	86*
O=C(Nc1cccc(C(=O)O)c1)Nc1ccc2c(c1)OCO2	92*	96*	0	4	100*	97*	97*	101*	93*	96*
COc1ccc(S(=O)(=O)N2CCOCC2)cc1NC(=O)COC(=O)c1ccc([N+](=O)[O-])s1	67*	53*	2	37	33	-6	83*	35	3	3
CCOc1c(Cl)cc(C(=O)Nc2ccccc2C(=O)O)cc1Cl	34	60*	1	-56	8	59*	57*	72*	34	68*

Assay outcomes as filed in PubChem BioAssay.
